# Experiments:
# [1] = biological target: T1, Glutamate receptor ionotropic, AMPA (Rattus norvegicus, UniProt P19490+P19491+P19492+P19493); assay: Agonistic activity electrophysiologically against AMPA using rat cortical wedge preparation; assay type: functional
# [2] = biological target: T1, Glutamate receptor ionotropic, AMPA; assay: Inhibition of [3H]AMPA binding to rat brain membranes.; assay type: cell membranes, Membrane
# [3] = biological target: Glutamate receptor ionotropic, kainate; assay: Inhibition of [3H]-Kainic acid binding to rat brain membranes.; assay type: cell membranes, Membrane
# Glutamate NMDA receptor [4] = assay: Inhibition of [3H]CPP binding to rat brain membranes.; assay type: cell membranes, Membrane
# [5] = biological target: Glutamate receptor ionotropic, NMDA (Rattus norvegicus); assay: Tested in vitro for the antagonistic activity electrophysiologically against NMDA using rat cortical wedge preparation
# Glutamate NMDA receptor [6] = assay: Tested in vitro for the antagonistic activity electrophysiologically against NMDA using rat cortical wedge preparation; assay type: functional
# Summary of the method: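 Rat cortical wedge preparation. The cortex was superfused with Mg²⁺-free Krebs buffer and the corpus callosum with Mg²⁺- and Ca²⁺-free Krebs buffer, at 25 °C. Compounds were added to the cortical superfusate, and the potential difference between the electrodes was recorded on a chart recorder.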
SMILES,EC50 [1] [µM],IC50 [2] [µM],IC50 [3] [µM],IC50 (Glutamate NMDA receptor [4]) [µM],IC50 [5] [µM],IC50 (Glutamate NMDA receptor [6]) [µM]
CC(C)Oc1noc(C(=O)O)c1CC(N)C(=O)O (centres undefined),37,5.5,> 100,> 100,,
CCOc1noc(C(=O)O)c1C/N=c1\c(O)c(O)c1=N,,> 100,> 100,76,603,
CCOc1noc(-c2nc[nH]n2)c1CC(N)C(=O)O (centres undefined),> 100,> 100,> 100,> 100,,
CCCOc1noc(C(=O)O)c1CC(N)C(=O)O (centres undefined),79,14,> 100,> 100,,
CCCCCOc1noc(C(=O)O)c1CC(N)C(=O)O (centres undefined),1000,> 100,> 100,> 100,,
C/C=C/COc1noc(C(=O)O)c1CC(N)C(=O)O (centres undefined),500,> 100,> 100,> 100,,
Cn1oc(C(=O)O)c(CC(N)C(=O)O)c1=O (centres undefined),> 1000,> 100,> 100,> 100,,
CCn1oc(C(=O)O)c(CC(N)C(=O)O)c1=O (centres undefined),> 500,> 100,> 100,> 100,,
CCOc1noc(C(=O)O)c1CC(N)C(=O)O (centres undefined),4.8,1,> 100,> 100,,
NC(Cc1c(O)noc1C(=O)O)C(=O)O (centres undefined),> 1000,> 100,> 100,> 100,,
C=CCOc1noc(C(=O)O)c1CC(N)C(=O)O (centres undefined),40,7.2,> 100,> 100,,
CCCCOc1noc(C(=O)O)c1CC(N)C(=O)O (centres undefined),406,> 100,> 100,> 100,,
NC(Cc1c(C(=O)O)on(Cc2ccccc2)c1=O)C(=O)O (centres undefined),,> 100,> 100,> 100,,704
COc1noc(C(=O)O)c1CC(N)C(=O)O (centres undefined),1.2,0.11,> 100,> 100,,
NC(Cc1c(OCc2ccccc2)noc1C(=O)O)C(=O)O (centres undefined),> 1000,> 100,> 100,> 100,,
CCOc1noc(-c2nn[nH]n2)c1CC(N)C(=O)O (centres undefined),2000,> 100,> 100,> 100,,
